# M4 PAM: positive allosteric modulators of human muscarinic M4 receptor; CHO-K1 hM4/Gqi5, Fluo-8 calcium fluorescence, ACh EC20; 0% = ACh EC20, 100% = maximal ACh; P08173; hit rate 0.4% among 360,000; activation, % at 3 µM;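 active = activation above its plate's cutoff, the mean activation of sample wells plus 3 SD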
# CHRM5 PAM: positive allosteric modulators of human muscarinic M5 receptor | activation, % at 3 µM | CHO-K1 hM5, Fluo-8 calcium, ACh EC20 PAM; 0% = ACh EC20, 100% = ACh EC100 | P08912 | hit rate 0.3% among 360,000 | AID 624038;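 active = activation above the run cutoff, the mean activation of all test compounds plus 3 SD, cut at about 18% in these data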
# Target sequence (P08912 whole entry, looked up): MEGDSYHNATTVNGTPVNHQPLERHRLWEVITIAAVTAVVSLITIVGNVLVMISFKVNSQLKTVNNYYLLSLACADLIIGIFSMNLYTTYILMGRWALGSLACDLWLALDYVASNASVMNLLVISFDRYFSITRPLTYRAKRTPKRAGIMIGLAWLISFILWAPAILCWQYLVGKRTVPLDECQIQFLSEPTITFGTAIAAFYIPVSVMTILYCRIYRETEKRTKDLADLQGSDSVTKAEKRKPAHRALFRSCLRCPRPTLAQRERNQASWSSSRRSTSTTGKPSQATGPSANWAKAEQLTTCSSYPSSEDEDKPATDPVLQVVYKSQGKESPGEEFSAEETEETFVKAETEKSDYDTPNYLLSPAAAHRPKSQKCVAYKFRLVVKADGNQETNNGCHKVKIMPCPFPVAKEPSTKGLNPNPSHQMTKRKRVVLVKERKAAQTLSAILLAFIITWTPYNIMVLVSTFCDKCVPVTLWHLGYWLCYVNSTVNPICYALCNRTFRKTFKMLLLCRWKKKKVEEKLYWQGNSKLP
#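 Probe or stimulus: acetylcholine, EC20 level; Assay system: human M5 receptor in CHO-K1 cells; Schedule: compound preincubation 140 s before EC20 acetylcholine addition; Technique: intracellular calcium via Fluo-8 fluorescence; Dosing: single-point, 3 µM nominal; Read-out basis: percent activation from peak-over-basal fluorescence ratio, scaled EC20-to-EC100 acetylcholine; Repeats: one well per compound, no replicates.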
# M4 ag: agonists of human muscarinic M4 receptor (CHRM4) | P08173 | CHO-K1 hM4/Gqi5, Fluo-8 calcium fluorescence; vehicle 0%, full acetylcholine response 100% | activation, % at 3 µM | hit rate 0.14% among 360,000 | AID 624127;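 active = activation above the run mean over all test wells plus 3 SD, cut at about 32% in these data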;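 note: peak over basal fluorescence ratio per well then scaled between controls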
# M5 antag: CHRM5 antagonism in calcium assay. CHO-hM5 cells, Fluo-8 calcium fluorescence, ACh EC80. AID 624040. inhibition, % at 3 µM. hit rate 0.59% among 360,000;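 active = inhibition above a per-plate cutoff, the mean of that plate's test compounds plus 3 SD, cut at about 27% in these data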
# M4 antag: CHRM4 antagonism in calcium assay. CHO-hM4 cells, ACh EC80, Fluo-8 calcium fluorescence. hit rate 0.73% among 360,000. inhibition, % at 3 µM. P08173;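 active = inhibition above its plate's cutoff, the mean inhibition of sample wells plus 3 SD, cut at about 27% in these data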
# M5 ag: CHRM5 agonism in calcium assay | CHO-K1 hM5 cells, Fluo-8 calcium fluorescence; 0% DMSO wells, 100% maximal acetylcholine response | activation, % at 3 µM | P08912 | hit rate 0.19% among 360,000;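 active = activation above the run's mean over test compounds plus 3 SD, cut at about 23% in these data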;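 note: signal is peak over basal fluorescence ratio across the kinetic read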
# Numbers stand for hits; - = inactive. An excerpt weighted towards active compounds, which were near 1.9% of everything screened.
SMILES,M4 PAM,CHRM5 PAM,M4 ag,M5 antag,M4 antag,M5 ag
COc1ccc(S(=O)(=O)N2CCOCC2)cc1NC(=O)CN1C(=O)NC2(CCCC2)C1=O,-,-,-,-,-,-
COc1ccc2nc(SCC(=O)Nc3ccc(S(=O)(=O)Nc4nccc(C)n4)cc3)[nH]c2c1,-,-,-,-,35,-
CC1=CC(C)C(/C=N/N=C(N)N)C(C)C1 (stereo unspecified),-,21,-,-,-,-
COc1ccccc1S(=O)(=O)N(C)C[C@H]1OCc2cn(nn2)CCCC(=O)N([C@@H](C)CO)C[C@@H]1C,-,-,-,-,-,-
COc1ccc(-n2nnnc2C(c2cccs2)N2CCN(C/C=C/c3ccccc3)CC2)cc1 (stereo unspecified),-,-,-,47,-,-
Cc1cc(C)c(NC(=O)CCc2c(C)noc2C)c(C)c1,-,-,-,-,-,-
CC(Oc1ccccc1)C(=O)Nc1ccc(C(N)=O)cc1 (stereo unspecified),-,-,-,-,-,-
Cc1ccc(O)c(C2=NNC(c3ccc(Cl)cc3)C2)c1 (stereo unspecified),-,21,-,51,-,-
CC(C)NC(=O)N(O)C1N(C(C)C)C(=O)N(Cc2ccc3c(c2)OCO3)C1(C)C (stereo unspecified),-,-,-,-,30,-
COc1ccc(S(=O)(=O)N2CCN(Cc3ccco3)CC2)cc1,-,-,-,-,-,-
CC1(C)[C@H]2CC=C(CN3CCC(N4CCC(C(=O)N5CCCC5)CC4)CC3)[C@@H]1C2,-,-,-,-,55.8,-
c1ccc(C2(CN3CCNC[C@H]3Cc3cccc4ccccc34)CC2)cc1,29,-,-,-,-,-
COc1ccccc1Nc1nc(=O)[nH]nc1C,-,-,-,-,-,-
OC[C@@H]1CN(Cc2ccccc2)C[C@H](n2cnc3c(NC4CCCC4)ncnc32)O1,-,-,-,-,-,-
O=C(c1[nH]c(C(F)(F)F)nc1-c1ccccc1)N1CCC(C(O)(c2ccccc2)c2ccccc2)CC1,-,-,-,-,-,-
CCCc1nc2c(=O)[nH]c3ccccc3c2o1,-,18.6,-,-,-,-
CC(=O)c1ccc(NC(=O)c2ccc(C)c(S(=O)(=O)N3CCOCC3)c2)cc1,-,-,-,-,-,-
CO/N=C/c1ccc(N2CCN(C(=O)c3ccc(Cl)cc3Cl)CC2)c([N+](=O)[O-])c1,-,-,-,-,40,-
COc1ccc(S(=O)(=O)N2CCCCC2)cc1NC(=O)CN(C)C1CCCCC1,-,-,-,-,-,-
Cc1cccc(/C=N/n2c(C)cc(C)c(C#N)c2=O)c1,41.3,-,-,-,-,-
O=C(O)C1CCN(C(=O)c2ccccc2C(=O)N2CCC(C(=O)O)CC2)CC1,-,-,-,-,-,-
O=C(CSc1nc2ccc(NC(=O)CSc3nnnn3Cc3ccccc3)cc2s1)Nc1ccccc1,-,-,-,-,-,-
COc1ccc2c(c1)OC[C@H]1[C@H]2N2C(=O)c3cc(F)ccc3NC(=O)[C@@]2(C)[C@H]1c1ccccc1,-,-,-,-,56.7,-
O=C(NC(=S)Nc1ccc(O)cc1)C1CCCC1,-,-,-,-,-,-
Cc1ccc(-c2nn3nnnc3c3ccccc23)cc1C,38.6,-,-,-,-,-
SMILES,M4 PAM,CHRM5 PAM,M4 ag,M5 antag,M4 antag,M5 ag
O=C(COC(=O)C1=COCCO1)Nc1ccccc1,-,-,-,-,-,-
O=C(O)c1ccccc1Cc1nc2cc(Cl)ccc2c(=O)[nH]1,-,-,-,-,-,-
COC(=O)c1ccccc1N=C(SC)N(C)C,-,-,-,-,-,-
Clc1ccc2nnc(Cl)n2n1,19.4,-,-,-,-,-
COc1ccccc1CNC(=O)COC(=O)C1CCN(S(=O)(=O)c2c(Cl)cccc2Cl)CC1,-,-,-,-,-,-
C=CCC(NC(=O)c1ccc(C#N)cc1)C(=O)NCCC (stereo unspecified),-,18.9,-,-,-,-
CN(C(=O)COc1ccccc1C(=O)NCCOc1ccccc1)c1ccccc1,-,-,-,43,60,-
CCN(CC)c1ccc2cc(C=O)c(=O)oc2c1,-,-,-,-,-,29.3
CN1CC(=O)N(CC(=O)Nc2ccc(N3CCOCC3)cc2)C1=O,-,-,-,-,-,-
COC(=O)c1ccc(OCC2c3cc(OC)c(OC)cc3CCN2C(C)=O)cc1 (stereo unspecified),-,-,-,-,-,-
CCCCN(CC)C(=O)c1n[nH]c(=O)c2ccccc12,-,25,-,-,-,-
O=C(CC1SCCNC1=O)Nc1cccc(C(F)(F)F)c1 (stereo unspecified),32.4,-,-,-,-,-
CC(C)C(C)NC(=O)CN1C(=O)NC2(CCc3ccccc32)C1=O (stereo unspecified),14.5,-,-,-,-,-
O=C(c1cccc(Br)c1)N1CCN(c2ccc(N3CCOCC3)nn2)CC1,-,-,-,-,-,-
CC(=O)N1CCN(c2nc3ccc(Br)cc3s2)CC1,-,-,-,-,-,-
CC1Cc2ccccc2N1S(=O)(=O)c1cnc[nH]1 (stereo unspecified),-,43,-,-,-,-
O=[N+]([O-])c1ccc(CN2CCSCC2)cc1,-,22,-,-,-,-
CCOc1ccc(N/C(=N/c2nc(C)cc(C)n2)NC(=O)CC)cc1,-,-,-,-,-,-
COC(=O)N(C)C[C@@H]1OCc2cn(nn2)CCCC(=O)N([C@@H](C)CO)C[C@H]1C,-,-,-,-,-,-
CCc1ccc(NC(=O)C(C)OC(=O)/C=C/c2ccc(O)c(OC)c2)cc1 (stereo unspecified),-,-,-,-,-,35
Cc1csc(=O)n1CC(=O)Nc1ccc(Cl)c(Cl)c1,-,-,-,-,-,-
Cc1ccc(S(=O)(=O)N2CCC(C)CC2)cc1[N+](=O)[O-],-,-,-,-,-,-
CCN(C(=O)c1ccc(C(C)(C)C)cc1)c1nnc(Cn2nnc3ccccc32)s1,-,-,-,33,29,-
O=C(CN(Cc1ccco1)C(=O)c1cc(=O)[nH]c2ccccc12)Nc1ccccc1C(F)(F)F,-,-,-,-,-,-

# Compound activity: PubChem BioAssay, The Scripps Research Institute Molecular Screening Center
